Data reported in ChEMBL document CHEMBL1667740, “Phenolic glycosides with antimalarial activity from Grevillea "Poorinda Queen"” (J Nat Prod, 2011).

How the values were obtained:
[1] = test system: Plasmodium falciparum; experiment: Antimalarial activity against chloroquine-sensitive Plasmodium falciparum D6 infected in human O positive red blood cells assessed as inhibition of [3H]-hypoxanthine uptake after 48 hrs; format: functional, organism-based
How it was run: (§1)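 Synchronised ring-stage parasites (sorbitol selection) kept in RPMI-1640 with HEPES, glucose, hypoxanthine, gentamycin, 10% human plasma and 4% O+ RBCs under 5% O2/5% CO2/90% N2 at 37 °C. Assay at 2% hematocrit and 1% parasitemia in hypoxanthine-free medium. DMSO stocks of 20-25 mg/mL, ten 2-fold dilutions in triplicate, 48 h. [3H]-hypoxanthine (0.2 µCi) added at 24 h. IC50 taken against compound-free controls.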

[2] = Selectivity index, ratio of IC50 for human HEK293 cells to IC50 for Plasmodium falciparum 3D7
[3] = test system: HepG2; experiment: Cytotoxicity against human HepG2 cells after 72 hrs by alamar blue assay; format: cell-based; conditions: HepG2, 72 h
How it was run: (§2)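 HEK-293 and HepG2 cells grown in RPMI 1640 with 10% FBS and L-glutamine at 37 °C. Seeded at 5 × 10^3 cells/well and left 24 h before drug addition. Compounds tested from 312 to 0.6 µg/mL, artesunate and chloroquine from 120 µM to 60 nM, in triplicate for 72 h. DMSO vehicle and cell-free background wells as controls. 10% Alamar Blue added for 2 h, fluorescence read at ex 530/em 595 nm. IC50 from at least two independent experiments, mean ± SD.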

[4] = test system: HEK293; experiment: Cytotoxicity against human HEK293 cells after 72 hrs by alamar blue assay; format: cell-based; conditions: HEK293, 72 h; how it was run: as §2
[5] = Selectivity index, ratio of IC50 for human HepG2 cells to IC50 for Plasmodium falciparum 3D7
[6] = test system: Plasmodium berghei; experiment: Antimalarial activity against Plasmodium berghei infected in mouse assessed as reduction of parasite infection at 1 mg/kg, sc qd for 4 days relative to control; format: functional; parameters: scale not given: the % may be the effect or the level left; conditions: route subcutaneous
[7] = test system: Plasmodium berghei; experiment: Antimalarial activity against Plasmodium berghei infected in mouse assessed as reduction of parasite infection at 2 mg/kg, sc qd for 4 days relative to control; format: functional; parameters: scale not given: the % may be the effect or the level left; conditions: route subcutaneous
[8] = test system: Plasmodium falciparum; experiment: Antimalarial activity against chloroquine and pyrimethamine-resistant Plasmodium falciparum K1 infected in human O positive red blood cells assessed as inhibition of [3H]-hypoxanthine uptake after 48 hrs; format: functional, organism-based; how it was run: as §1
[9] = test system: Plasmodium berghei; experiment: Antimalarial activity against Plasmodium berghei infected in mouse assessed as reduction of parasite infection at 32 mg/kg, sc qd for 4 days relative to control; format: functional; parameters: scale not given: the % may be the effect or the level left; conditions: route subcutaneous
[10] = test system: Plasmodium berghei; experiment: Antimalarial activity against Plasmodium berghei infected in mouse assessed as reduction of parasite infection at 32 mg/kg, sc bid for 4 days relative to control; format: functional; parameters: scale not given: the % may be the effect or the level left; conditions: route subcutaneous
How it was run: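 Peters 4-day suppressive test in female mice (n = 6) inoculated intraperitoneally with 20 × 10^6 P. berghei ANKA-infected erythrocytes. Test articles dissolved in Tween 80/ethanol (7:3, v/v), diluted 10-fold in distilled water, and given subcutaneously from D0 (about 2 and 6 h post-inoculation) over 4 days. Chloroquine prepared in water. Giemsa-stained thin smears on D+1 to D+4. Microscopic % infected erythrocytes, suppression at D+4 versus vehicle control.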

[11] = test system: Plasmodium falciparum; experiment: Antimalarial activity against multidrug-resistant Plasmodium falciparum TM90-C2B infected in human O positive red blood cells assessed as inhibition of [3H]-hypoxanthine uptake after 48 hrs; format: functional, organism-based; how it was run: as §1
[12] = test system: Plasmodium falciparum; experiment: Antimalarial activity against chloroquine, pyrimethamine, and mefloquine-resistant Plasmodium falciparum Dd2 infected in human O positive red blood cells assessed as inhibition of [3H]-hypoxanthine uptake after 48 hrs; format: functional, organism-based; how it was run: as §1
[13] = test system: Mus musculus; experiment: Toxicity in mouse assessed as physical stress at 32 mg/kg, sc qd for 4 days; format: organism-based; parameters: dose 32 mg/kg, route subcutaneous; conditions: in vivo, 96 h
How it was run: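 Tolerability in healthy mice: subcutaneous dosing for 4 days. Mice watched for physical stress, namely ruffled coat, extreme pallor, weight loss, shaking and reduced mobility.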

[14] = test system: Plasmodium falciparum; experiment: Antimalarial activity against chloroquine-sensitive Plasmodium falciparum 3D7 infected in human O positive red blood cells assessed as inhibition of [3H]-hypoxanthine uptake after 48 hrs; format: functional, organism-based; how it was run: as §1
[15] = test system: Plasmodium falciparum; experiment: Antimalarial activity against multidrug-resistant Plasmodium falciparum TM93-C1088 infected in human O positive red blood cells assessed as inhibition of [3H]-hypoxanthine uptake after 48 hrs; format: functional, organism-based; how it was run: as §1

Compound | IC50 [1] [µM] | SI [2] | IC50 [3] [µM] | IC50 [4] [µM] | SI [5] | Activity [6] [%] | Activity [7] [%] | IC50 [8] [µM] | Activity [9] [%] | Activity [10] [%] | IC50 [11] [µM] | IC50 [12] [µM] | Activity [13] | IC50 [14] [µM] | IC50 [15] [µM]
C[C@H]1O[C@H](OC[C@H]2O[C@@H](Oc3cc(O)c4c(=O)c(O)c(-c5ccc(O)c(O)c5)oc4c3)[C@H](O)[C@@H](O)[C@H]2O)[C@@H](O)[C@@H](O)[C@@H]1O (stereo in doubt) | > 500 |  |  |  |  |  |  |  |  |  |  |  |  |  | 
C[C@H]1[C@H](OC(=O)CCC(=O)O)O[C@@H]2O[C@@]3(C)CC[C@H]4[C@H](C)CC[C@@H]1[C@@]24OO3 [ARTESUNATE] |  | 150 | 12.7 | 2.9 | 374 |  |  |  |  |  |  |  |  |  | 
CCN(CC)CCCC(C)Nc1ccnc2cc(Cl)ccc12 (stereo not given) [CHLOROQUINE] |  | 600 | 8.3 | 12 | 415 | 58 | 97 |  |  |  |  |  |  |  | 
O=C1C=CC(O)(/C=C/C(=O)OC[C@H]2O[C@@H](Oc3ccc(O)cc3)[C@H](O)[C@@H](O)[C@@H]2O)C=C1 [ROBUSTASIDE D] | 5.1 | 33 | 221 | 195 | 37 |  |  | 3 | 21 | 95 | 5.3 | 3 | Non-toxic | 5.5 | 4.1
O=C(/C=C/C1(O)C=CC(O)CC1=O)OC[C@H]1O[C@@H](Oc2ccc(O)cc2)[C@H](O)[C@@H](O)[C@@H]1O (stereo not given in full) [ROBUSTASIDE E] | 55.5 | > 10 | > 690 | > 690 | > 10 |  |  | 29.4 |  |  | 36.2 | 55.5 |  | 77.4 | 25.3
COc1ccc(O)c(/C=C\C(=O)OC[C@H]2O[C@@H](Oc3ccc(O)cc3)[C@H](OC(=O)/C=C\c3cc(OC)ccc3O)[C@@H](O)[C@@H]2O)c1 [ROBUSTASIDE F] | 14.7 |  |  |  |  |  |  |  |  |  |  |  |  |  | 
